Results reported in PMC2645920 (Journal of the American Chemical Society, 2008).

Assays:
Dynamic light scattering = type: physicochemical; conditions: 750 μM in 1X PBS
Method in brief: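 Test compound dissolved in 1X PBS (pH 7.2), pre-filtered, and read at 22 °C with a 25 mW, 750 nm laser and a 90° detector. Detergent runs added 0.01% Triton-X 100. Each sample got ten repeat measurements, filtered on sum of squares and baseline error. Hr was derived by regularization from the autocorrelation decay. Intensity (kcps) is the mean of three or more measurements, compared with buffer.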

[1] = biological target: HIV-1 frameshift stimulatory sequence (FSS) RNA hairpin (Seq. F); experiment: Fluorescence titration; type: binding; conditions: FT
[2] = biological target: 5′-FAM-CCG-(CUG)10-CGG-3′ RNA (Seq. A); experiment: Fluorescence titration; type: binding; conditions: FT
[3] = tested on: (CUG)109 RNA – MBNL1 protein interaction; experiment: Enzyme Fragment Complementation; type: biochemical; conditions: EFC assay, immobilized (CUG)109 RNA, PL-MBNL1

Row | Hr (hydrodynamic radius) (Dynamic light scattering; pH 7.2) [nm] | Intensity (Dynamic light scattering; pH 7.2) [kcps] | Hr (hydrodynamic radius) (Dynamic light scattering; pH 7.2 + Triton-X 100 (0.01%)) [nm] | Intensity (Dynamic light scattering; pH 7.2 + Triton-X 100 (0.01%)) [kcps] | Compound | Kd [1] [nM] | Kd [2] [nM] | Inhibitory effect on (CUG)n – MBNL1 interaction [3]
1 | 69.25 | 242±10 | 40.72 | 190±24 | Nc1c(/N=N/c2ccc(-c3ccc(/N=N/c4cc(S(=O)(=O)O)c5ccccc5c4N)cc3)cc2)cc(S(=O)(=O)O)c2ccccc12 [Congo Red] |  |  | 
2 |  |  |  |  | (Quin-Cys-Pro-Phe)2 [Compound 5-5] | 350 ± 110 | > 40000 | do not show any inhibitory effect
